MIC data for seven compounds are collected here from ChEMBL document CHEMBL1157328, “Linear sesquiterpene lactones from Anthemis auriculata and their antibacterial activity” (2006).

Converted amounts (≈) assume the structure as drawn.

The subject of one experiment is Candida albicans. Kind of experiment: Antifungal activity against Candida albicans isolate after 72 hrs by serial dilution technique. The format is functional. The procedure, abridged: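 Candida albicans clinical isolate kept on Sabouraud agar at +4 °C, subcultured monthly. Compounds dissolved at 10 mg/mL in DMSO, diluted in medium to 1000 μg/mL, tested at final […] by serial microdilution in 96-well plates. Inoculum adjusted with saline to ~1.0×10^5 per well. Incubated 72 h at 28 °C. MIC recorded.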

A further experiment concerns Escherichia coli. As to the kind of experiment: Antibacterial activity against Escherichia coli ATCC 35218 after 48 hrs by serial dilution technique. The conditions noted are these: ATCC 35218, 48 h. The format is functional. The method in brief:
(§1)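 Broth microdilution MIC in 96-well plates. Compounds dissolved at 10 mg/mL in DMSO, diluted in nutrient medium to 1000 μg/mL, tested at final […] in serial dilution. Bacteria grown overnight at 37 °C in TSB (~10^9 cells/mL), adjusted with sterile saline to ~1.0×10^5 per well. Plates incubated 48 h at 37 °C.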

The next experiment relates to Proteus mirabilis. Kind of experiment: Antibacterial activity against Proteus mirabilis isolate after 48 hrs by serial dilution technique. The format is functional. The procedure, abridged:
as §1

The test system of experiment [1] is Agrobacterium tumefaciens. Kind of experiment: Antibacterial activity against Agrobacterium tumefaciens A281 after 48 hrs by serial dilution technique. To be noted: A281, 48 h. In kind it is functional. The procedure, abridged: as §1
For another experiment, the system named is Pseudomonas aeruginosa. Kind of experiment: Antibacterial activity against Pseudomonas aeruginosa isolate after 48 hrs by serial dilution technique. In kind it is functional. The method in brief:
as §1

The subject of a further experiment is Pseudomonas tolaasii. Kind of experiment: Antibacterial activity against Pseudomonas tolaasii after 48 hrs by serial dilution technique. The format is functional. The procedure, abridged:
as §1

Another experiment relates to Salmonella enteritidis. Kind of experiment: Antibacterial activity against Salmonella enteritidis ATCC 13076 after 48 hrs by serial dilution technique. The format is functional, Salmonella enterica subsp. enterica serovar Enteritidis. The conditions noted are these: Salmonella enterica, ATCC 13076, 48 h. The method in brief:
as §1

In a further experiment the test system is Staphylococcus aureus. As to the kind of experiment: Antibacterial activity against Staphylococcus aureus ATCC 6538 after 48 hrs by serial dilution technique. The format is functional. To be noted: ATCC 6538, 48 h. The method in brief:
as §1

Experiment [2] deals with Micrococcus luteus. Kind of experiment: Antibacterial activity against Micrococcus luteus isolate after 48 hrs by serial dilution technique. The format is functional. The method in brief:
as §1

The subject of experiment [3] is Micrococcus luteus. Kind of experiment: Antibacterial activity against Sarcina lutea ATCC 9341 after 48 hrs by serial dilution technique. The conditions noted are these: ATCC 9341, 48 h. In kind it is functional. The procedure, abridged: as §1
For another experiment, the system named is Bacillus cereus. Kind of experiment: Antibacterial activity against Bacillus cereus isolate after 48 hrs by serial dilution technique. The format is functional. The method in brief:
as §1

By MIC is commonly meant the lowest concentration found to suppress growth. Higher therefore signals weaker potency. `c1ccc(-c2ccc(C(c3ccccc3)n3ccnc3)cc2)cc1` (stereo not drawn) [BIFONAZOLE] registered an MIC in the experiment on Candida albicans of 644 µM (≈ 200 µg/mL).
Take `C=C1C(=O)OC[C@H]1[C@@H](O)/C=C(\C)CC(=O)C=C(C)C`: the MIC was 189 µM (≈ 50 µg/mL) in the experiment with Escherichia coli; 189 µM (≈ 50 µg/mL) against Proteus mirabilis; 94.7 µM (≈ 25 µg/mL) in [1]; 189 µM (≈ 50 µg/mL) against Pseudomonas aeruginosa; 189 µM (≈ 50 µg/mL) against Pseudomonas tolaasii; 189 µM (≈ 50 µg/mL) with Salmonella enteritidis. Also, the MIC in the experiment on Staphylococcus aureus came to 47 µM (≈ 12.4 µg/mL); with Micrococcus luteus [2], 94.7 µM (≈ 25 µg/mL); in the experiment with Micrococcus luteus [3], 47 µM (≈ 12.4 µg/mL); with Bacillus cereus it was 94.7 µM (≈ 25 µg/mL); with Candida albicans, 189 µM (≈ 50 µg/mL).
Regarding `C=C1CC[C@]2(C)CC[C@]3(C)[C@H](CC[C@@H]4[C@@]5(C)CC[C@H](O)C(C)(C)[C@@H]5CC[C@]43C)[C@@H]2[C@@H]1C`, the MIC with Escherichia coli came out at 117 µM (≈ 50.1 µg/mL); in the experiment with Proteus mirabilis it was 117 µM (≈ 50.1 µg/mL); in experiment [1] it was 29.3 µM (≈ 12.5 µg/mL); against Pseudomonas aeruginosa, 117 µM (≈ 50.1 µg/mL); in the experiment with Pseudomonas tolaasii, 117 µM (≈ 50.1 µg/mL); against Salmonella enteritidis, 117 µM (≈ 50.1 µg/mL). For the same compound, the MIC against Staphylococcus aureus is 29.3 µM (≈ 12.5 µg/mL); in the experiment with Micrococcus luteus [2], 58.7 µM (≈ 25 µg/mL); against Micrococcus luteus [3], 14.7 µM (≈ 6.27 µg/mL); with Bacillus cereus, 58.7 µM (≈ 25 µg/mL); against Candida albicans, 117 µM (≈ 50.1 µg/mL).
On to `C=C1C(=O)OCC1C/C=C(\C)CC(=O)C=C(C)C` (stereo not drawn) [ANTHECOTULIDE], for which the MIC with Escherichia coli was determined as 101 µM (≈ 25.1 µg/mL); with Proteus mirabilis, 202 µM (≈ 50.2 µg/mL); in experiment [1], 101 µM (≈ 25.1 µg/mL); with Pseudomonas aeruginosa, 202 µM (≈ 50.2 µg/mL); against Pseudomonas tolaasii, 202 µM (≈ 50.2 µg/mL); in the experiment on Salmonella enteritidis, 202 µM (≈ 50.2 µg/mL). The MIC in the experiment on Staphylococcus aureus was determined as 101 µM (≈ 25.1 µg/mL); against Micrococcus luteus [2], 101 µM (≈ 25.1 µg/mL); with Micrococcus luteus [3], 51 µM (≈ 12.7 µg/mL); in the experiment on Bacillus cereus, 51 µM (≈ 12.7 µg/mL); against Candida albicans, 101 µM (≈ 25.1 µg/mL).
`CN[C@@H]1[C@H](O[C@H]2[C@H](O[C@H]3[C@H](O)[C@@H](O)[C@H](N=C(N)N)[C@@H](O)[C@@H]3N=C(N)N)O[C@@H](C)[C@]2(O)C=O)O[C@@H](CO)[C@H](O)[C@H]1O` [STREPTOMYCIN]: the MIC amounted to 68.6 µM (≈ 39.9 µg/mL) with Escherichia coli; 137 µM (≈ 79.8 µg/mL) in the experiment on Proteus mirabilis; 68.6 µM (≈ 39.9 µg/mL) in experiment [1]; 137 µM (≈ 79.8 µg/mL) in the experiment on Pseudomonas tolaasii; 137 µM (≈ 79.8 µg/mL) against Salmonella enteritidis; 34.3 µM (≈ 19.9 µg/mL) with Staphylococcus aureus. In addition, the minimum inhibitory concentration (MIC) in the experiment with Micrococcus luteus [2], in the experiment on Micrococcus luteus [3] and with Bacillus cereus was 34.3 µM (≈ 19.9 µg/mL) throughout.
Take `COC(=O)c1ccc(O)c(OC)c1` [METHYL VANILLATE]: the MIC with Escherichia coli came to 275 µM (≈ 50 µg/mL); in experiment [1], 275 µM (≈ 50 µg/mL); in the experiment with Pseudomonas tolaasii it was 275 µM (≈ 50 µg/mL); in the experiment on Salmonella enteritidis, 275 µM (≈ 50 µg/mL); against Staphylococcus aureus, 137 µM (≈ 25 µg/mL); against Micrococcus luteus [2], 137 µM (≈ 25 µg/mL). For the same compound, the MIC in the experiment on Micrococcus luteus [3] worked out at 137 µM (≈ 25 µg/mL); in the experiment with Bacillus cereus it was 137 µM (≈ 25 µg/mL); in the experiment on Candida albicans it was 275 µM (≈ 50 µg/mL).
For `C=C1C(=O)OC[C@H]1[C@H](/C=C(\C)CC(=O)C=C(C)C)OC(C)=O`, the MIC came to 81.7 µM (≈ 25 µg/mL) in the experiment on Escherichia coli; 163 µM (≈ 50.1 µg/mL) in the experiment with Proteus mirabilis; 81.7 µM (≈ 25 µg/mL) in [1]; 163 µM (≈ 50.1 µg/mL) in the experiment on Pseudomonas aeruginosa; 163 µM (≈ 50.1 µg/mL) with Pseudomonas tolaasii; 163 µM (≈ 50.1 µg/mL) with Salmonella enteritidis. The minimal inhibitory concentration (MIC) in the experiment with Staphylococcus aureus was found to be 81.7 µM (≈ 25 µg/mL); against Micrococcus luteus [2], 81.7 µM (≈ 25 µg/mL); with Micrococcus luteus [3], 40.8 µM (≈ 12.5 µg/mL); against Bacillus cereus it was 81.7 µM (≈ 25 µg/mL); in the experiment with Candida albicans, 81.7 µM (≈ 25 µg/mL).
